In ChEMBL document CHEMBL1149310, “A screening library for peptide activated G-protein coupled receptors. 1. The test set” (J Med Chem, 2004):

Target: Melanin-concentrating hormone receptor 1 (Rattus norvegicus, UniProt P97639)
Assay: Binding affinity to rat MCH1 receptor
Procedure, shortened: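 Membranes from mammalian cells stably transfected with rat MCH1 receptor, prepared by nitrogen cavitation (900 psi, ice, 30 min) and differential centrifugation (800g, then 38 000g). Radioligand competition at equilibrium in 50 mM HEPES pH 7.0, 10 mM MgCl2, 2 mM EGTA. Hits were taken to 12-point dose-response curves to derive Ki. Bound and free were separated by filtration over PEI-treated GF-C filters and counted by scintillation.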

Chain of Melanin-concentrating hormone receptor 1 (P97639 whole entry): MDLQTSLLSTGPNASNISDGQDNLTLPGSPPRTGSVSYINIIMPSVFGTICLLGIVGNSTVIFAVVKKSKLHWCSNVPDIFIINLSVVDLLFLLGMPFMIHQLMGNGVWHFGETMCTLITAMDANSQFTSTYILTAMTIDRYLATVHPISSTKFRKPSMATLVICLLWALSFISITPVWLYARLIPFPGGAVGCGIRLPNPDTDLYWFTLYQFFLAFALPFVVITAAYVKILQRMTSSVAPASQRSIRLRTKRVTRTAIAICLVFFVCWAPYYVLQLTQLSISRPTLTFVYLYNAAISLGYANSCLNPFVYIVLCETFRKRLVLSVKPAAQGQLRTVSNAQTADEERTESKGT

| Ki | Compound |
| --- | --- |
| 980 nM | O=C(Cc1ccccc1)NC1CCN(Cc2ccc(Cl)c(Cl)c2)C1 (centres undefined) |
| > 10000 nM | O=C(Cc1ccccc1)NC1CCN(Cc2ccccc2)C1 (centres undefined) |
| 5000 nM | CC(CCN1CCC(NCc2ccc(-c3ccc(Cl)cc3)o2)C1)CC(C)(C)C (centres undefined) |
| 630 nM | O=C(Cc1ccc2c(c1)OCO2)NC1CCN(Cc2ccc(Cl)c(Cl)c2)C1 (centres undefined) |
| > 10000 nM | O=C(CCc1ccccc1)NC1CCN(Cc2ccc(Cl)c(Cl)c2)C1 (centres undefined) |
| 510 nM | O=C(Cc1ccc(Oc2ccccc2)cc1)NC1CCN(Cc2ccc(Cl)c(Cl)c2)C1 (centres undefined) |
| 360 nM | O=C(Cc1csc2ccccc12)NC1CCN(Cc2ccc(Cl)c(Cl)c2)C1 (centres undefined) |
| 2 nM | COCC1=C(C(=O)OC)[C@H](c2ccc(F)c(F)c2)N(C(=O)NCCCN2CCC(c3cccc(NC(C)=O)c3)CC2)C(=O)N1 [SNAP-7941] |
| 1700 nM | Clc1ccc(-c2ccc(CNC3CCN(CC(c4ccccc4)c4ccccc4)C3)o2)cc1 (centres undefined) |
| 3100 nM | O=C(CCCc1ccccc1)NC[C@H]1CCCN1CCc1ccccc1 |
| 6000 nM | O=C(Cc1csc2ccccc12)NC[C@@H]1CCCN1Cc1ccc(Cl)c(Cl)c1 |
| > 10000 nM | O=C(CCCc1ccccc1)NC[C@@H]1CCCN1CCc1ccccc1 |
| 9800 nM | O=C(Cc1csc2ccccc12)NC[C@H]1CCCN1Cc1ccc(Cl)c(Cl)c1 |

| Compound | Ki |
| --- | --- |
| O=C(Cc1ccccc1)NC1CCN(CCc2ccccc2)C1 (centres undefined) | > 10000 nM |
